Assay results from ChEMBL document CHEMBL4359896, “Chromenone derivatives as a versatile scaffold with dual mode of inhibition of HIV-1 reverse transcriptase-associated Ribonuclease H function and integrase activity” (Eur J Med Chem, 2019).

Tests used:
[1] = molecular target: Human immunodeficiency virus type 1 reverse transcriptase (Human immunodeficiency virus 1, UniProt Q72547); test: Inhibition of His6-tagged HIV-1 reverse transcriptase RNase H using 5'-GTTTTCTTTTCCCCCCTGAC-3'-Fluorescein-labeled RNA/5'-CAAAAGAAAAGGGGGGACUG-3'-Dabcyl-labeled DNA as susbtrate incubated for 1 hr by fluorescence based assay
[2] = molecular target: T1, Human immunodeficiency virus type 1 integrase (Human immunodeficiency virus 1, UniProt Q7ZJM1); test: Inhibition of LEDGF/p75-dependent full length HIV-1 integrase expressed in Escherichia coli BL21(DE3) cells preincubated for 1 hr further incubated for 90 mins with biotin-labeled donor DNA and target DNA by HTRF assay
[3] = molecular target: T1, Human immunodeficiency virus type 1 integrase; test: Inhibition of subunit exchanging activity of His and Flag-tagged HIV-1 integrase expressed in Escherichia coli BL21(DE3) cells after 2.5 hrs by HTRF assay
[4] = Inhibition of His-tagged HIV-1 integrase interaction with HIV-1 FLAG-tagged LEDGF/p75 expressed in Escherichia coli BL21(DE3) cells incubated for 30 mins followed by LEDGF addition measured after 4 hrs by HTRF assay; parameters: species or system Human immunodeficiency virus 1
[5] = test system: Human immunodeficiency virus 1; test: Inhibition of His-tagged HIV-1 integrase interaction with HIV-1 FLAG-tagged LEDGF/p75 expressed in Escherichia coli BL21(DE3) cells at 100 uM incubated for 30 mins followed by LEDGF addition measured after 4 hrs by HTRF assay relative to control
[6] = molecular target: Human immunodeficiency virus type 1 integrase (Human immunodeficiency virus 1) (UniProt Q7ZJM1)
[7] = molecular target: Human immunodeficiency virus type 1 integrase (Human immunodeficiency virus 1) (UniProt Q7ZJM1); test: Inhibition of LEDGF/p75-dependent full length HIV-1 integrase expressed in Escherichia coli BL21(DE3) cells at 100 uM preincubated for 1 hr further incubated for 90 mins with biotin-labeled donor DNA and target DNA by HTRF assay relative to control
Procedure, shortened: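 Added 9 nM biotinylated donor DNA, 50 nM Cy5 acceptor DNA and 50 nM LEDGF/p75. Incubation 90 min at 37 °C, then 4 nM europium-streptavidin added. HTRF read (excitation 314 nm, emission 668/620 nm).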

[8] = molecular target: Human immunodeficiency virus type 1 reverse transcriptase (Human immunodeficiency virus 1) (UniProt Q72547); test: Residual activity of His-tagged HIV-1 reverse transcriptase RNase H at 100 uM using 5'-GTTTTCTTTTCCCCCCTGAC-3'-Fluorescein-labeled RNA/5'-CAAAAGAAAAGGGGGGACUG-3'-Dabcyl-labeled DNA as susbtrate incubated for 1 hr by fluorescence based assay relative to control

T1 sequence (Q7ZJM1 whole entry): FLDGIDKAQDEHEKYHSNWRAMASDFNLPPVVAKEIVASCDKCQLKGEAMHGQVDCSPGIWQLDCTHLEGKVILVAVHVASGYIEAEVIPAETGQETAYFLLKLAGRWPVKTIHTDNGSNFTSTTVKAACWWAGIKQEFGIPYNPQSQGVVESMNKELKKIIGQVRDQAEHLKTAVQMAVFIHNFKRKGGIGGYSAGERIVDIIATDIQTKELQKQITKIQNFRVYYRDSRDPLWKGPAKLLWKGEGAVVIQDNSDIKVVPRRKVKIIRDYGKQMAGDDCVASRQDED
Human immunodeficiency virus type 1 integrase (Human immunodeficiency virus 1), sequence (Q7ZJM1 as listed by the source): as the sequence (Q7ZJM1 whole entry) above

| IC50 [1] | IC50 [2] | IC50 [3] | IC50 [4] | MI50 [6] | inhibition [7] | residual activity [8] | Structure (SMILES) | inhibition [5] |
| --- | --- | --- | --- | --- | --- | --- | --- | --- |
| 26.3 µM | 8.5 µM | – | – | – | – | – | CC(=O)c1c(O)c2c(=O)oc3ccccc3c2oc1=O | – |
| 51.8 µM | > 100 µM | – | – | – | 61% | – | Cc1cc(-c2c(O)c3c(=O)oc4ccccc4c3oc2=O)nn1-c1ccccc1 | – |
| 16.5 µM | 9.5 µM | 69 µM | > 100 µM | > 100 µM | – | – | Cc1ccc2oc(=O)c3c(O)cc(=O)oc3c2c1 | 55% |
| 25.5 µM | 18.5 µM | – | – | – | – | – | CC(=O)c1c(O)c2c(=O)oc3c(C)cccc3c2oc1=O | – |
| > 100 µM | 41.5 µM | – | – | – | – | 89% | Cc1ccc2c(c1)oc(=O)c1c(O)cc(=O)oc12 | – |
| 13.8 µM | 47.5 µM | – | – | – | – | – | CC(=O)CC(=O)c1c(O)c2c(=O)oc3ccc4ccccc4c3c2oc1=O | – |
| 85.8 µM | 42 µM | – | – | – | – | – | CC(=O)CC(=O)c1c(O)c2c(=O)oc3ccccc3c2oc1=O | – |
| – | – | – | > 100 µM | – | – | – | Cc1nnc(C(=O)NC(C)(C)c2nc(C(=O)NCc3ccc(F)cc3)c(O)c(=O)n2C)o1 | 100% |

More lines, now with the values behind:

| Structure (SMILES) | IC50 [1] | IC50 [2] | IC50 [3] | IC50 [4] | MI50 [6] | inhibition [7] | residual activity [8] | inhibition [5] |
| --- | --- | --- | --- | --- | --- | --- | --- | --- |
| O=c1cc(O)c2c(=O)oc3c4ccccc4ccc3c2o1 | 24.7 µM | 7.5 µM | 57 µM | > 100 µM | > 100 µM | – | – | 53% |
| CCCC(C(=O)O)c1c(C)nc2ccc(Cl)cc2c1-c1ccccc1 (centres undefined) | – | – | – | 13 µM | 10 µM | – | – | – |
| O=C(c1ccccc1)c1ccc2c(c1)N=CCC(c1c(O)c3c(=O)oc4ccccc4c3oc1=O)=N2 | 38.4 µM | 20 µM | > 100 µM | > 100 µM | > 100 µM | – | – | 81% |
| Cc1cc(=O)c2c(=O)oc3c4ccccc4oc(=O)c3c2o1 | 16.8 µM | 14 µM | > 100 µM | > 100 µM | > 100 µM | – | – | 56% |
| CC(=O)c1c(O)c2c(=O)oc3cc(C)ccc3c2oc1=O | > 100 µM | 22.4 µM | – | – | – | – | 63% | – |
| CC(=O)CC(=O)c1c(O)c2c(=O)oc3c4ccccc4ccc3c2oc1=O | 51.2 µM | 11 µM | 85 µM | > 100 µM | > 100 µM | – | – | 73% |
| CC(=O)c1c(O)c2c(=O)oc3ccc(C)cc3c2oc1=O | 6.75 µM | 6.45 µM | 56.5 µM | > 100 µM | > 100 µM | – | – | 52% |
| Cc1ccc2oc(=O)c3cc(C4=Nc5ccc(C(=O)c6ccccc6)cc5N=CC4)c(=O)oc3c2c1 | 42.9 µM | > 100 µM | – | – | – | 78% | – | – |
| Cc1cccc2c1oc(=O)c1c(O)cc(=O)oc12 | 29.8 µM | 24 µM | – | – | – | – | – | – |
| O=c1cc(O)c2c(=O)oc3ccc4ccccc4c3c2o1 | 61.3 µM | 21.5 µM | – | – | – | – | – | – |
